In PubChem BioAssay:
Calls of active or inactive are those of the source.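 Rule for the calls, unless noted: active = GFP response above 150% of the DMSO level; inconclusive = fewer than 70 events counted for a yeast strain; inactive = the rest.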

Key:
[1] = hit retest on RPL19A-GFP reporter strain – cell-based, S. cerevisiae, flow cytometry, cherry picks, mother/daughter gates, confirmation (AID 2270;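 active = GFP response below 50% of the DMSO control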); conditions: 3 h, at 10 µM, stronger effect = lower value, 100 = same GFP as DMSO wells
[2] = yeast TOR pathway reporter LAP4-GFP change – cell-based, cherry picks, flow cytometry, mother/daughter gates, confirmation (AID 2271;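 active = GFP response above 150% of the DMSO control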;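 note: ratio of sample to DMSO plate mean so 100% equals DMSO level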); conditions: S. cerevisiae LAP4-GFP strain, 3 h, at 10 µM, stronger effect = higher value, 100 means same as DMSO control
In short: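 System: GFP-fusion yeast strain | Input: Yeast cells seeded at OD600 of 0.2 | Technique: HT flow cytometry, GFP fluorescence channel | Read-out: % GFP response vs DMSO | Dosing: Single test-compound dose, 10 µM final | Controls: Positive rapamycin (400 ng/mL), negative DMSO | Times: 3 h treatment at 30 °C with rotation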

[3] = TOR pathway reporter MEP2-GFP, retest of hits – S. cerevisiae, flow cytometry GFP, cherry picks, confirmation (AID 2272;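 active = GFP response above 150% of the DMSO control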;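 note: ratio of well signal to plate DMSO mean so 100% equals DMSO level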); conditions: S. cerevisiae MEP2-GFP strain, 3 h, at 10 µM, stronger effect = higher value
[4] = yeast AGP1-GFP fluorescence change, single-dose – cell-based, flow cytometry, S. cerevisiae, cherry picks, confirmation (AID 2273);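 note: median GFP channel fluorescence over the whole cell population gate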; conditions: S. cerevisiae AGP1-GFP strain, 3 h, at 10 µM
[5] = TOR pathway CIT2 reporter hit retest – S. cerevisiae, GFP fusion, cherry picks, mother/daughter gates, confirmation (AID 2274); conditions: S. cerevisiae CIT2-GFP strain, flow cytometry, 3 h, at 10 µM, stronger effect = higher value
[6] = measured here: daughter cell gate
[7] = measured here: mother cell gate
[8] = measured here: daughter cell gate response
[9] = measured here: mother cell gate response

Compound | GFP response vs DMSO [1] | GFP response vs DMSO [1, 6] | GFP response vs DMSO [1, 7] | GFP response relative to DMSO [2] | GFP response relative to DMSO [2, 8] | GFP response relative to DMSO [2, 9] | GFP response vs DMSO [3] | GFP response, % of DMSO [4] | GFP response, % of DMSO [5] | GFP response, % of DMSO [5, 6] | GFP response, % of DMSO [5, 7]
CCCc1[nH]nc2c1C(c1ccc(OC)c(CSC3=NCCS3)c1)C(C#N)=C(N)O2 (stereo not drawn) | 96.8% (inactive) | 97.3% | 97.6% | 109% (inactive) | 109% | 107% | 97.5% (inactive) | 105% (inactive) | 95% (inactive) | 94.6% | 94.5%
CCOc1ccccc1N1CCN(C(=O)c2cccc(-c3ccc(O)cc3)c2)CC1 | 97% (inactive) | 96.7% | 97.3% | 98.7% (inactive) | 95.6% | 102% | 102% (inactive) | 92.4% (inactive) | 96.5% (inactive) | 94.8% | 94.4%
CC[n+]1ccc(/C=C/c2c[nH]c3ccccc23)cc1 | 100% (inactive) | 101% | 98.8% | 104% (inactive) | 104% | 105% | 128% (inactive) | 102% (inactive) | 117% (inactive) | 119% | 119%
Cc1ccc(N2C(=O)C3C4C=CC(CNC(=S)N5CCN(c6ccccn6)CC5)(O4)C3C2=O)cc1 (stereo not drawn) | 98.7% (inactive) | 99.6% | 98.6% | 113% (inactive) | 109% | 111% | 106% (inactive) | 105% (inactive) | 99.3% (inactive) | 100% | 96.8%
Cc1ccsc1C(=O)N(Cc1nnc(-c2ccccc2Cl)o1)C1CC1 | 95.8% (inactive) | 97.3% | 95.2% | 98.9% (inactive) | 96% | 100% | 103% (inactive) | 102% (inactive) | 100% (inactive) | 99.3% | 99.3%
COc1ccc(N2C(=O)C(Cl)=C(Nc3c(C)n(C)n(-c4ccccc4)c3=O)C2=O)cc1 | 102% (inactive) | 106% | 101% | 100% (inactive) | 101% | 101% | 99.5% (inactive) | 89% (inactive) | 92.1% (inactive) | 87.2% | 87.5%
CCOC(=O)c1cnn(-c2cc(C)nc3c(-c4ccccc4)c(C)nn23)c1N | 96.6% (inactive) | 97.4% | 96.6% | 95.4% (inactive) | 96% | 94% | 105% (inactive) | 94.3% (inactive) | 98.3% (inactive) | 99.1% | 97.3%
COC(=O)c1sc(-c2ccc(C(C)(C)C)cc2)cc1NC(=O)CCC(=O)O | 98.6% (inactive) | 97.3% | 98.9% | 98.7% (inactive) | 95.6% | 100% | 100% (inactive) | 95.4% (inactive) | 97.8% (inactive) | 96.5% | 98.7%
Cc1ccc(N2C(=O)C(Cl)=C(NCc3ccccc3)C2=O)c(C)c1 | 96.2% (inactive) | 95.2% | 97% | 106% (inactive) | 104% | 107% | 101% (inactive) | 100% (inactive) | 94.4% (inactive) | 95.6% | 94.4%
CCOC(=O)Cn1cc(/C=C/[N+](=O)[O-])c2ccccc21 | 95.8% (inactive) | 92.7% | 93.5% | 160% (active) | 153% | 157% | 99.3% (inactive) | 95% (inactive) | 88.9% (inactive) | 92.3% | 83.7%
Cc1cc(N)n2ncc(-c3ccccc3)c2n1 | 95.6% (inactive) | 95.1% | 94% | 106% (inactive) | 102% | 106% | 105% (inactive) | 89.4% (inactive) | 101% (inactive) | 101% | 98.5%
CCN=C(NCC)SC1CC(=O)N(c2cccc(OCC)c2)C1=O (stereo not drawn) | 99.2% (inactive) | 97.1% | 98.4% | 101% (inactive) | 99.2% | 98.3% | 100% (inactive) | 101% (inactive) | 103% (inactive) | 103% | 102%
CC(Oc1ccc(Cl)cc1)C(=O)NNC(=S)NC(=O)c1ccco1 (stereo not drawn) | 99.6% (inactive) | 97.1% | 97.2% | 227% (active) | 112% | 205% | 128% (inactive) | 115% (inactive) | 106% (inactive) | 88.4% | 93.2%
CC(C)(C)NC(=O)c1ccccc1-c1nc(-c2ccccc2Cl)no1 | 94.8% (inactive) | 95.9% | 93.2% | 99.5% (inactive) | 99.1% | 99.4% | 107% (inactive) | 97.3% (inactive) | 93% (inactive) | 92% | 93.2%
CC(C)(C)c1cc(C(c2cccnc2)N2CCN(CCO)CC2)cc(C(C)(C)C)c1O (stereo not drawn) | 98.2% (inactive) | 108% | 91.3% | 151% (active) | 168% | 138% | 118% (inactive) | 94.3% (inactive) | 99.3% (inactive) | 126% | 82.8%
COc1cccc(NC(=O)Nc2ccc3c(c2)nnn3C)c1 | 97.8% (inactive) | 98.1% | 96.9% | 103% (inactive) | 102% | 104% | 100% (inactive) | 97.2% (inactive) | 101% (inactive) | 103% | 101%
Cc1ccc2c(c1)c(/C=C/c1cc[n+](C)cc1)c(C)n2C | 107% (inactive) | 109% | 108% | 178% (active) | 194% | 173% | 226% (active) | 114% (inactive) | 184% (active) | 191% | 177%

Compound | GFP response vs DMSO [1] | GFP response vs DMSO [1, 6] | GFP response vs DMSO [1, 7] | GFP response relative to DMSO [2] | GFP response relative to DMSO [2, 8] | GFP response relative to DMSO [2, 9] | GFP response vs DMSO [3] | GFP response, % of DMSO [4] | GFP response, % of DMSO [5] | GFP response, % of DMSO [5, 6] | GFP response, % of DMSO [5, 7]
CCN(CC)S(=O)(=O)c1cccc(C(=O)NCC(c2ccccc2)N(C)C)c1 (stereo not drawn) | 99.7% (inactive) | 102% | 98.5% | 110% (inactive) | 111% | 106% | 106% (inactive) | 104% (inactive) | 104% (inactive) | 106% | 98%
CCc1cc(=O)oc2c(CN3CCCC3)c(O)c(Cl)cc12 | 97.6% (inactive) | 101% | 95.8% | 104% (inactive) | 105% | 100% | 110% (inactive) | 98.4% (inactive) | 107% (inactive) | 105% | 102%
CCC(=O)Oc1oc(-c2ccccc2)nc1C=Nc1ccc(C)cc1 | 103% (inactive) | 103% | 103% | 111% (inactive) | 113% | 113% | 126% (inactive) | 102% (inactive) | 108% (inactive) | 110% | 109%
CNC(=O)/C(C#N)=C/c1c(N(Cc2ccccc2)Cc2ccccc2)nc2ccccn2c1=O | 97.3% (inactive) | 98.1% | 96.9% | 100% (inactive) | 99% | 101% | 93.1% (inactive) | 104% (inactive) | 100% (inactive) | 101% | 99.3%
O=C(Nc1cc(Sc2ccccn2)cc([N+](=O)[O-])c1)c1cccc(Cl)c1 | 96.9% (inactive) | 95.3% | 96.3% | 102% (inactive) | 104% | 104% | 106% (inactive) | 103% (inactive) | 88.9% (inactive) | 86.9% | 89.3%
COc1ccc2c(c1)C=Cc1ccccc1O2 | 98.4% (inactive) | 97.6% | 99.5% | 99.2% (inactive) | 99.2% | 99.3% | 98.3% (inactive) | 95.6% (inactive) | 104% (inactive) | 106% | 102%
CCOC(=O)CSC1=NC(=O)/C(=C/c2ccc(OC)cc2)S1 | 100% (inactive) | 92.5% | 98.2% | 154% (active) | 139% | 159% | 103% (inactive) | 102% (inactive) | 79.7% (inactive) | 79.4% | 71.8%
O=C(Nc1nc(-c2ccccc2Cl)cs1)c1cccnc1 | 100% (inactive) | 94.7% | 99.2% | 97.4% (inactive) | 95.6% | 99.3% | 100% (inactive) | 89.1% (inactive) | 99.1% (inactive) | 94.8% | 97.7%
CN1C(=O)c2cccc3c(Cl)ccc(c23)C1=O | 97.8% (inactive) | 95.7% | 98% | 107% (inactive) | 107% | 107% | 105% (inactive) | 92.4% (inactive) | 97.3% (inactive) | 95.6% | 98.1%
COc1cc(NC(=O)c2ccc(F)cc2)ccc1NC(=O)c1cc2ccccc2o1 | 98% (inactive) | 99.1% | 94.3% | 96.1% (inactive) | 96.6% | 96.2% | 101% (inactive) | 102% (inactive) | 94.7% (inactive) | 96.8% | 94.7%
Cc1ccc(N2C(=O)C3C4C=CC(CNC(=S)N5CCN(c6cccc(C)c6)C(C)C5)(O4)C3C2=O)cc1 (stereo not drawn) | 97.3% (inactive) | 97.3% | 96.7% | 92.9% (inactive) | 92.9% | 94.4% | 103% (inactive) | 103% (inactive) | 100% (inactive) | 97.6% | 100%
COc1ccc(OC(=O)c2cc(S(=O)(=O)N3CCCC3)ccc2Cl)cc1 | 97.6% (inactive) | 96.9% | 97.2% | 97.9% (inactive) | 99.2% | 97.2% | 98.3% (inactive) | 94.3% (inactive) | 101% (inactive) | 103% | 101%
Cc1ccccc1CN1CCSc2sccc2C1=O | 95.9% (inactive) | 94.2% | 97.3% | 106% (inactive) | 105% | 113% | 95.7% (inactive) | 97.2% (inactive) | 97.8% (inactive) | 94.8% | 98.7%
COc1cccc2c1Oc1ncccc1N(C(=O)CCC(=O)NCc1ccc(F)cc1)C2 | 98% (inactive) | 98.1% | 98.2% | 101% (inactive) | 101% | 99.3% | 102% (inactive) | 96.6% (inactive) | 105% (inactive) | 105% | 104%
Cc1ccc(C(C[N+](=O)[O-])n2nc(C)cc2C)cc1 (stereo not drawn) | 97% (inactive) | 101% | 93.6% | 120% (inactive) | 120% | 125% | 103% (inactive) | 102% (inactive) | 90.9% (inactive) | 95.2% | 87.8%
COc1ccc(C2CC(c3ccccc3)=NN2S(=O)(=O)c2ccccc2)c(OC)c1 (stereo not drawn) | 99.2% (inactive) | 99.8% | 99.1% | 99.5% (inactive) | 102% | 99.4% | 99% (inactive) | 103% (inactive) | 106% (inactive) | 108% | 104%
